The list is not random: actives were taken first. Their share in the collection is about 2.2%.
T cruzi inh – T. cruzi replication inhibition; AID 1885; inhibition, % (test concentration not listed); T. cruzi beta-gal in NIH3T3, luminescence, 90 h; 1.4% of 300,000 active;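 active = mean inhibition across valid replicates above about 55%, limit read from the data; inconclusive = mean below that limit but half or more replicates reach it; inactive = mean below it, under half of replicates reach it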;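 note: signal also drops with host cell toxicity which is not excluded here; 0% = plate median of DMSO wells and 100% = zero luminescence signal; higher percent means less beta-gal luminescence so fewer parasites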
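Assay system: NIH/3T3 host cells with β-galactosidase reporter T. cruzi; input: 5,000 host fibroblasts per well; compound: single 50 nL compound addition per well in DMSO; timing: ≥90 h infection period, 3 h prior cell attachment; measured by: GalScreen β-gal luminescence, detergent lysis, 60 min; evaluation: percent inhibition of parasite-derived β-gal signal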
AI-2 QS modul – Vibrio harveyi AI-2 quorum sensing modulation; 0.4% of 300,000 active; activity change, % at 7.5 µM; Vibrio harveyi JMH597 AI-2 luminescence/OD600 ratio, 9 h; hits give low values; strain lacks LuxN and CqsS sensors; 0 = neutral-control median; in the data active = activity change below about -75%, passing the limit was not always enough; inconclusive = no clear call, values can overlap the other calls;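 note: luminescence divided by OD600 gain over 9 h not by final OD600 alone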
Efflux pump mplx – blocks antifungal efflux pumps in multiplex yeast assay; S. cerevisiae Candida pump triplex, Nile Red efflux; inhibition, % at 10 µM; 0.44% of 330,000 active; AID 485275;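 active = plate passing quality check with inhibition over a set limit, or well fluorescence over plate mean plus 4 SD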;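 note: Nile Red retained in pooled yeast measured as flow cytometry median fluorescence; 0% = buffer negative control and 100% = Enniatin B positive control; higher means more Nile Red kept so more efflux inhibition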
HDAC3 inhib – inhibitors of human histone deacetylase 3 | O15379 | recombinant HDAC3, fluorogenic peptide/trypsin coupled, fluorescence | inhibition, % at 8.3 µM | 0.15% of 320,000 active; in the data active = inhibition above about 26%, passing the limit was not always enough; inconclusive = no clear call, values can overlap the other calls
Target sequence (O15379 whole entry, looked up): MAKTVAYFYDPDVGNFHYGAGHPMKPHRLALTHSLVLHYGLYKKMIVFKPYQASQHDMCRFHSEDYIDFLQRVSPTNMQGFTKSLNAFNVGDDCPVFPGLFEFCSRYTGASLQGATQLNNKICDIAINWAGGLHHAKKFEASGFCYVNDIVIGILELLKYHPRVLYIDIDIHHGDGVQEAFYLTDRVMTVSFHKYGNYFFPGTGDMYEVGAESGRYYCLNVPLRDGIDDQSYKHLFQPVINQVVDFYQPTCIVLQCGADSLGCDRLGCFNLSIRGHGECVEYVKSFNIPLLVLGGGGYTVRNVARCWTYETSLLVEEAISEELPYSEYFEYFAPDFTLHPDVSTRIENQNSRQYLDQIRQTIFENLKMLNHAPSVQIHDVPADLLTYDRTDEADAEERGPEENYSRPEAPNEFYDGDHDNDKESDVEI
PolyA inhibitor – yeast polyadenylation inhibition; S. cerevisiae SKY197-pL101 polyadenylation reporter, beta-gal luminescence; efflux-impaired pdr1/pdr3 knockout yeast; score 100 = 6 SD above DMSO; activity score, % at 12 µM; 0.02% of 300,000 active; AID 1875;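 active = lowest replicate activity score at least 50, where 100 means six control SD above control mean; inconclusive = lowest score under 50 but half or more replicates reach 50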;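 note: yeast exposed to compound for 9 h at 30 °C; higher score means more reporter readthrough which indicates perturbed polyadenylation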
Numbers without * were called inactive; ? = inconclusive; · = not tested or not shown.

SMILES | T cruzi inh | AI-2 QS modul | Efflux pump mplx | HDAC3 inhib | PolyA inhibitor
Cc1cccc(CN2C(=O)N/C(=C/c3cc(C)n(-c4ccccn4)c3C)C2=O)c1 | 12.2 | 26.0 | 0.1 | 15.2 | -5.4
O=C(N/N=C(\c1ccccc1)c1ccccn1)c1ccccc1Cl | 61.7* | 6.6 | -6.6 | -9.3 | -1.0
CSc1ncccc1C(=O)Nc1ccccc1N1CCOCC1 | · | · | 0.2 | ? | ·
CN1/C(=C\C(=O)COc2ccc3c(c2)OCO3)C(C)(C)c2ccccc21 | 56.0* | 7.3 | -0.1 | 11.1 | -9.7
N=c1c2c(-c3ccccc3)c(-c3ccccc3)n(Cc3ccco3)c2ncn1CCN1CCOCC1 | 67.1* | 5.8 | 0.4 | 5.7 | -7.5
COc1ccc(S(=O)(=O)n2nc(OC(=O)c3ccc(C)cc3)cc2N)cc1 | 18.0 | 34.6 | -0.1 | 61.4* | 2.8
COCc1cc(C)n(CC(=O)Nc2ccc3c(c2)OCO3)c(=O)c1C#N | -17.7 | -9.9 | -0.2 | 0.2 | 16.8
O=c1c2cc(NC(=S)NCCN3CCCCCC3)ccc2nc2n1CCCCC2 | 8.1 | · | 0.0 | -3.9 | 8.1
Cc1ccc(C(=O)C[n+]2cc(-c3ccc(C)cc3)n3c2CCCCC3)cc1 | 69.0* | 28.4 | 0.1 | 2.7 | -11.9
Cc1occc1C(=O)NNC(=O)Nc1ccc([N+](=O)[O-])cc1 | -20.7 | -39.3 | 0.1 | -1.5 | -3.0
COc1ccc(S(=O)(=O)N(Cc2ccco2)Cc2cc3ccccc3[nH]c2=O)cc1 | 18.9 | 6.7 | -0.2 | 2.2 | 10.0
Cc1ccc(S(=O)(=O)N(CCCO)CC(O)CON=C2c3ccccc3-c3ccccc32)cc1 (stereo not drawn) | 65.0* | 3.8 | -9.2 | 2.2 | 2.0
O=C(c1ccc(Cn2c(=S)[nH]c3ccc(N4CCOCC4)cc3c2=O)cc1)N1CCC(N2CCCCC2)CC1 | 9.9 | 3.2 | -0.1 | 6.1 | 4.6
Cc1nc(-n2[nH]c3c(c2=O)CCCC3)[nH]c(=O)c1Cc1ccccc1 | 69.4* | 131.7 | -0.1 | 1.9 | -20.2
Cc1cc(-n2c(C)cc(C(=O)CN3C(=O)C(=O)N(C)C3=O)c2C)no1 | · | · | 0.1 | ? | ·
CCC(C)C(=O)Nc1nc(C)c(-c2csc(Nc3ccc(Cl)cc3)n2)s1 (stereo not drawn) | 58.5* | 15.0 | · | -1.8 | 9.6
CCCOC(=O)c1ccc(OC(=O)c2ccco2)cc1 | -16.4 | 15.7 | -3.4 | 32.9* | -1.4
CCN(CC)c1nc(Nc2ccc(Cl)cc2)nc(OCC#N)n1 | 37.4 | 33.3 | 0.0 | 31.6* | 3.6
Cc1cc(C)c(S(=O)(=O)/N=C2/C=C(Sc3ncn[nH]3)C(=O)c3ccccc32)cc1C | · | · | -0.1 | 40.3* | ·
COCCNC(=S)N(CCc1c(C)[nH]c2ccc(Cl)cc12)Cc1cccs1 | 51.6 | 31.5 | -0.2 | 12.7 | 1.7
Cc1ccc(S(=O)(=O)Nc2cccc(C(=O)NC3CCN(Cc4ccccc4)CC3)c2)cc1F | 56.3* | 4.4 | -0.1 | -0.9 | 17.2
N#Cc1c(N2CCN(C(=O)c3ccccc3Cl)CC2)nc(-c2ccccc2)c2c1CCCC2 | 56.7* | 34.1 | 0.3 | -28.6 | 7.3
Cc1ccc(/C=C2\SC(=S)N(c3cccnc3)C2=O)o1 | 62.1* | 16.0 | 0.1 | 9.4 | 18.9
COc1ccccc1-[n+]1c(C)cc(/C=C2\Sc3ccccc3N2C)cc1C | 56.3* | ? | 0.0 | ? | -7.0
Cc1ccc2cc3cc(C(=O)N(CC(=O)NC4CCCC4)c4cccc(C)c4C)sc3nc2c1 | 58.1* | 15.2 | -0.1 | -2.7 | -4.6
SMILES | T cruzi inh | AI-2 QS modul | Efflux pump mplx | HDAC3 inhib | PolyA inhibitor
CCCCN1C(=O)/C(=C/C=C2\Oc3ccccc3N2CC)SC1=S | 12.1 | 34.7 | · | · | -9.8
COc1ccc(-n2ncc(C(C)NS(=O)(=O)c3ccc(C)s3)c2C)cc1 (stereo not drawn) | -8.0 | 17.7 | -0.7 | 2.3 | -11.9
CCCC1=Nc2cc(C(=O)NCCCOCC)ccc2Sc2ccccc21 | 32.9 | 12.2 | 0.1 | 2.1 | -0.8
COc1ccc(C(=O)C2CCCN(Cc3ccc4nonc4c3)C2)cc1F (stereo not drawn) | 36.4 | 5.1 | 0.2 | 8.3 | -24.8
CCC(c1nnnn1CCc1ccccc1)N(Cc1ccco1)Cc1cc2cc(C)cc(C)c2[nH]c1=O (stereo not drawn) | 13.1 | 8.4 | 0.4 | 3.1 | 2.0
CC(=O)C[C@H](O)CC(=O)[C@H]1OC(=O)CCCCCCCc2ccccc21 | · | · | -0.2 | 1.0 | ·
O=C(COc1ccc([N+](=O)[O-])cc1Cl)NCCN1C(=O)CSC1=O | · | · | 0.5 | 5.2 | ·
Fc1ccccc1N1CCN(C2CCCN(Cc3cccc(C(F)(F)F)c3)C2)CC1 (stereo not drawn) | 71.6* | 5.5 | -0.1 | 5.5 | -21.9
CCOc1ccc(CN2CCN(Cc3cccc4c3OCO4)CC2CCO)cc1 (stereo not drawn) | 96.9* | 64.1 | 0.5 | 0.7 | 4.9
c1ccc(Oc2nc(-c3ccccn3)nc3ccccc23)cc1 | 65.2* | 5.8 | 0.0 | 7.5 | -3.8
CC1CC(C)(C)Nc2ccc(OC(=O)c3ccco3)cc21 (stereo not drawn) | 10.7 | 9.6 | 0.2 | 5.7 | -10.2
COc1ccc(C(=O)Oc2c(CN3CCOCC3)cc(Cl)c3cccnc23)cc1 | 41.7 | 0.3 | -0.1 | 11.8 | -6.8
COc1ccc(NC(C)=O)cc1NC(=O)c1ccc(C#N)cc1 | -6.7 | 17.4 | -0.1 | 0.1 | -0.5
COc1ccc(S(=O)(=O)n2nc(OC(=O)c3ccncc3)cc2N)cc1 | -22.3 | -6.4 | · | -3.9 | -24.9
CC(=O)c1ccc(NC(=S)NC(=O)/C=C/c2ccco2)cc1 | -4.8 | 26.5 | 0.0 | 9.8 | 12.0
CC(NC(=O)CN1c2cccc3cccc(c23)S1(=O)=O)c1ccc(S(N)(=O)=O)cc1 (stereo not drawn) | -9.1 | 24.7 | 0.1 | -0.2 | 5.9
C#CCOCCOCCOCCNc1nc(N2CCN(C(=O)CCCCCCCCCCNC(=O)[C@H]([C@@H](C)CC)n3cc(CCCCN=C(N)N)nn3)CC2)nc(N2CCN(C(=O)CCCCCCCCCCNC(=O)[C@H](CCCCN)n3cc(C[C@@H](C)CC)nn3)CC2)n1 | · | · | 85.4* | 22.1 | ·
Cc1onc(-c2ccccc2)c1C(=O)NNC(=S)NC(=O)c1ccc(Cl)cc1Cl | -33.1 | 14.5 | -0.4 | 5.7 | 7.5
CCN(CC)CCNc1nc2cc(OC)c(OC)cc2c2nc(-c3ccccc3)nn12 | 64.7* | 10.3 | -0.2 | -10.5 | -9.5
CN(CCOc1ccc(Cl)cc1)CC(O)c1ccccc1 (stereo not drawn) | 52.6 | 8.1 | 2.7 | 5.0 | 3.1
Cc1ccc2nc(/C(C#N)=C\c3ccc(N4CCCCC4)c([N+](=O)[O-])c3)[nH]c2c1 | 72.4* | 18.7 | 0.1 | 5.3 | -8.2
COc1ccc(Cc2nc(-c3ccc(Br)cc3)no2)cc1 | · | -76.0* | -0.3 | · | ·
O=C(Nc1ccc2c(c1)OCO2)NC1CCN(Cc2ccccc2)CC1 | 55.6* | 3.4 | 0.8 | -2.8 | 11.3
CCCCOc1ccc(/C=C/C2=CC(C)(C)NC(=S)N2)cc1OCC | 70.2* | 31.7 | -0.1 | -9.0 | 5.3
Cc1ccc(Cl)cc1N1CCN(C(=O)Cc2ccc(-n3c(=O)[nH]c4ccsc4c3=O)cc2)CC1 | 17.4 | 19.8 | 0.0 | 2.4 | 17.3
O=C(N/N=C/c1coc2ccccc2c1=O)c1cc(Br)c(O)c(Br)c1 | -8.4 | 69.8 | 0.1 | 46.2* | 15.1
C#CCOCCOCCOCCNc1nc(N2CCN(C(=O)CCCCCCCCCCNC(=O)[C@H](CO)n3cc(CCCSC)nn3)CC2)nc(N2CCN(C(=O)CCCCCCCCCCNC(=O)[C@H](CCCCN)n3cc(C[C@@H](C)CC)nn3)CC2)n1 | 55.4* | -12.7 | 0.3 | 3.3 | 8.8

Screening data deposited in PubChem by several laboratories.
